Data taken from ChEMBL document CHEMBL4196202, “Discovery and Structure-Based Optimization of Benzimidazole-Derived Activators of SOS1-Mediated Nucleotide Exchange on RAS” (J Med Chem, 2018).
Active and inactive are the calls of the source. The calls are words filed in the database; no cut-off is given here.

Legend:
[1] = molecular target: T1, Son of sevenless homolog 1 (Homo sapiens, UniProt Q07889); assay: Binding affinity to human recombinant N-terminal His6-tagged SOS1 (564 to 1049 residues) expressed in BL21-RIL Escherichia coli by fluorescent probe S1 based fluorescence polarization anisotrophy saturation binding assay
T1 sequence (Q07889 whole entry): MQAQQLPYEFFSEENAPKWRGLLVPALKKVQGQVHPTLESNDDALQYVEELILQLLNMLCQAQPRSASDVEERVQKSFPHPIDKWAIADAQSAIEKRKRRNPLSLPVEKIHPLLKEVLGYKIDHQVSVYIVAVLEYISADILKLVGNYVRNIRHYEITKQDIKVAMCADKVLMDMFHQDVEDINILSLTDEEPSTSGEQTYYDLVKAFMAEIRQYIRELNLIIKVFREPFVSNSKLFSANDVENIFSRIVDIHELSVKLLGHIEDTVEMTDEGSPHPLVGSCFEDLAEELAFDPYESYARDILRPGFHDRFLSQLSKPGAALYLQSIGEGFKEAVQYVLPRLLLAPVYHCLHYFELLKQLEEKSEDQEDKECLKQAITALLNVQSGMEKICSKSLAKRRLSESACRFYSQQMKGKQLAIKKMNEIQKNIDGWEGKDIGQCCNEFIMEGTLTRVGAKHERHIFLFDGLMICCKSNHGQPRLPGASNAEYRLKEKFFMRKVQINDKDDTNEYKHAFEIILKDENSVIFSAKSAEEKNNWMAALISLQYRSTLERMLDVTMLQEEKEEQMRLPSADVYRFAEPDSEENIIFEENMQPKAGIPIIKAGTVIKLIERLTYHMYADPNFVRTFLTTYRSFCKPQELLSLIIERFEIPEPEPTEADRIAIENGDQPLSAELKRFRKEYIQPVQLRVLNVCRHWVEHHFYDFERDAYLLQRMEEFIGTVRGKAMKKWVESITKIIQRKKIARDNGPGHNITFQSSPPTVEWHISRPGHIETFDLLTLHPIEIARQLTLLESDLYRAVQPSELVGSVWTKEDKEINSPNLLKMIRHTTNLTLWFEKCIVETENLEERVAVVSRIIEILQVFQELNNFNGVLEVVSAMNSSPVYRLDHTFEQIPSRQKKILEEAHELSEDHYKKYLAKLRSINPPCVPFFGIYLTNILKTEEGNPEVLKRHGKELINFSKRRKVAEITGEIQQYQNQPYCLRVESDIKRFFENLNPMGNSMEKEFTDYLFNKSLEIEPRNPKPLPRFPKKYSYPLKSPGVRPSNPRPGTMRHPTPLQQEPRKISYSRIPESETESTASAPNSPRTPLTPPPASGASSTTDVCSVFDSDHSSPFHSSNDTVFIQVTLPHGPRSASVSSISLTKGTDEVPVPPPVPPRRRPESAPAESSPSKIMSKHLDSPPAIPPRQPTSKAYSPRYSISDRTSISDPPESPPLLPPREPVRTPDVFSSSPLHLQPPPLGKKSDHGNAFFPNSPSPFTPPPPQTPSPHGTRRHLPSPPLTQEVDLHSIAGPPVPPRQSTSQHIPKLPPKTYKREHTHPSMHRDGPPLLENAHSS
How it was run: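 SOS1cat (aa 564–1049) was titrated in a 12-point, 2-fold series from 10 μM top against 50 nM fluorescein-labeled probe. Buffer was 20 mM Tris-HCl pH 7.5, 50 mM NaCl, 1 mM magnesium chloride, with 20 min at room temperature in the dark. Anisotropy was read and Kd reported as mean ± SD of at least three independent experiments.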

[2] = molecular target: T2, Son of sevenless homolog 1 (Homo sapiens) (UniProt Q07889); assay: Activation of SOS1 in human NCI-H727 cells expressing KRAS G12V mutant assessed as induction of ERK1/2 T202/Y204 phosphorylation at 1.5 to 100 uM (lower range) incubated for 30 mins by In-cell Western assay; assay type: cell-based
T2 sequence (whole entry): T1 sequence (Q07889 whole entry)

[3] = molecular target: Son of sevenless homolog 1 (Homo sapiens, UniProt Q07889); assay: Activation of SOS1 in human NCI-H727 cells expressing KRAS G12V mutant assessed as induction of ERK1/2 T202/Y204 phosphorylation incubated for 30 mins by In-cell Western assay; assay type: cell-based
[4] = molecular target: T2, Son of sevenless homolog 1 (Homo sapiens); assay: Biphasic activity at of SOS1 in human HeLa cells expressing wild type KRAS assessed as induction of ERK1/2 T202/Y204 phosphorylation at 1.5 to 100 uM (lower range) incubated for 30 mins by In-cell Western assay; assay type: cell-based
[5] = molecular target: T1, Son of sevenless homolog 1; assay: Activation of SOS1 in human HeLa cells expressing wild type KRAS assessed as induction of ERK1/2 T202/Y204 phosphorylation incubated for 30 mins by In-cell Western assay; assay type: cell-based
[6] = molecular target: T2, Son of sevenless homolog 1 (Homo sapiens); assay: Activation of SOS1 in human NCI-H727 cells expressing KRAS G12V mutant assessed as induction of ERK1/2 T202/Y204 phosphorylation at 1.5 to 100 uM (higher range) incubated for 30 mins by In-cell Western assay; assay type: cell-based
[7] = molecular target: T2, Son of sevenless homolog 1 (Homo sapiens); assay: Biphasic activity at of SOS1 in human HeLa cells expressing wild type KRAS assessed as reduction in ERK1/2 T202/Y204 phosphorylation at 1.5 to 100 uM (higher range) incubated for 30 mins by In-cell Western assay; assay type: cell-based
[8] = molecular target: T1, Son of sevenless homolog 1; assay: Binding affinity to human recombinant N-terminal His6-tagged SOS1 (564 to 1049 residues) expressed in BL21-RIL Escherichia coli by fluorescent probe S3 based fluorescence polarization anisotrophy saturation binding assay
How it was run: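 SOS1cat (aa 564–1049) was titrated in a 16-point, 3-fold series from 10 μM top against 50 nM fluorescein probe S3. Buffer was 20 mM Tris-HCl pH 7.5, 50 mM NaCl, 1 mM magnesium chloride. Fluorescence anisotropy was read and Kd reported as mean ± SD of at least three independent experiments.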

[9] = molecular target: T1, Son of sevenless homolog 1; assay: Binding affinity to human recombinant N-terminal His6-tagged SOS1 (564 to 1049 residues) expressed in BL21-RIL Escherichia coli by fluorescent probe S2 based fluorescence polarization anisotrophy saturation binding assay
[10] = molecular target: T2, Son of sevenless homolog 1 (Homo sapiens); assay: Activation of SOS1 in human HeLa cells expressing wild type KRAS assessed as increase in RAS-GTP levels at 0.3 to 30 uM incubated for 10 mins by active RAS pull-down assay; assay type: cell-based
How it was run: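 HeLa cells seeded to reach 70% confluency after 24 h, then treated. RAS-GTP was captured by a RAF1-RBD active RAS pull-down kit, resolved by SDS-PAGE, blotted to PVDF and probed with pan-RAS antibody. Total RAS and α-tubulin inputs served as loading controls. Detection was by fluorescent secondary antibody on an Odyssey imager.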

[11] = molecular target: T2, Son of sevenless homolog 1 (Homo sapiens); assay: Activation of human recombinant N-terminal His6-tagged SOS1 (564 to 1049 residues) expressed in BL21-RIL Escherichia coli assessed as SOS1-RAS complex formation by measuring exchange of GTP to BODIPY-GDP measured every 3 secs for 30 mins by nucleotide exchange assay relative to control; set-up: concentration or dose not given beside the values
[12] = molecular target: T1, Son of sevenless homolog 1; assay: Activation of human recombinant N-terminal His6-tagged SOS1 (564 to 1049 residues) expressed in BL21-RIL Escherichia coli assessed as SOS1-RAS complex formation by measuring exchange of GTP to BODIPY-GDP measured every 3 secs for 30 mins by nucleotide exchange assay
[13] = molecular target: T2, Son of sevenless homolog 1 (Homo sapiens); assay: Activation of SOS1 in human HeLa cells expressing wild type KRAS assessed as increase in RAS-GTP levels at 10 to 30 uM incubated for 10 mins by active RAS pull-down assay; assay type: cell-based
How it was run: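 HeLa cells, STR-authenticated and mycoplasma-negative, were passaged at least twice after thaw (25 passages maximum). They were seeded to reach 70% confluency after 24 h, then treated. Active RAS-GTP was captured by RAF1-RBD pull-down and detected by SDS-PAGE and western blot with a pan-RAS antibody and a fluorescent secondary, read on an Odyssey imager. Total RAS and α-tubulin in the input served as loading controls.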

[14] = molecular target: T2, Son of sevenless homolog 1 (Homo sapiens); assay: Activation of SOS1 in human HeLa cells expressing wild type KRAS assessed as induction of ERK1/2 T202/Y204 phosphorylation at 1.5 to 100 uM incubated for 30 mins by In-cell Western assay

Kd [1] [µM] | SMILES | Activity [2] | EC50 [3] [µM] | Activity [4] | EC50 [5] [µM] | Activity [6] | Activity [7] | further results
0.44 | Cc1cc(Cn2c(N3CCNCC3)nc3c(-c4ccccc4C4CCC4)cc(Cl)cc32)cc(C)c1F | – | – | – | – | – | – | –
0.39 | Cc1cc(Cn2c(N3CCNCC3)nc3c(-c4ccccc4C(C)C)cc(Cl)cc32)cc(C)c1F | – | – | – | – | – | – | –
– | Cc1cc(Cn2c(N3CC4(CNC4)C3)nc3c(-c4cnc(N)nc4C)cc(Cl)cc32)cc(C)c1F | Active | 13.4 | Active | 7.8 | Active | Active | Kd [8]: 0.012 µM
– | Cc1nc(N)ncc1-c1cc(Cl)cc2c1nc(N1CC3(CNC3)C1)n2Cc1ccc(F)cc1 | Active | 27.5 | Active | 14 | inactive | Active | Kd [8]: 0.036 µM
– | Cc1cc(Cn2c(N3CC4(CNC4)C3)nc3c(-c4c(C)n[nH]c4C)cc(Cl)cc32)cc(C)c1F | Active | 21.1 | Active | 14.1 | Active | Active | Kd [8]: 0.009 µM
0.67 | Cc1cc(Cn2c(N3CCNCC3)nc3c(-c4cccc(C(F)(F)F)c4)cc(Cl)cc32)cc(C)c1F | – | – | – | – | – | – | –
0.21 | CCc1ccccc1-c1cc(Cl)cc2c1nc(N1CCNCC1)n2Cc1cc(C)c(F)c(C)c1 | – | – | – | – | – | – | –
0.33 | Cc1cc(Cn2c(N3CCNCC3)nc3c(-c4cccnc4)cc(Cl)cc32)cc(C)c1F | – | – | – | – | – | – | –
– | Cc1cc(Cn2c(N3CC4(CNC4)C3)nc3c(-c4ccccc4Cl)cc(Cl)cc32)cc(C)c1F | Active | 19.7 | Active | 14 | Active | Active | Kd [8]: 0.012 µM
0.15 | Cc1cc(Cn2c(N3CCNCC3)nc3c(-c4ccccc4C(F)(F)F)cc(Cl)cc32)cc(C)c1F | – | – | – | – | – | – | –
0.24 | Cc1cc(Cn2c(N3CCNCC3)nc3c(N4CCC(N)CC4)cc(Cl)cc32)cc(C)c1F | – | – | – | – | – | – | –
– | Cc1cc(Cn2c(N3CCNCC3)nc3c(-c4cncnc4C)cc(Cl)cc32)cc(C)c1F | Active | 14.5 | Active | 10.2 | Active | Active | Kd [9]: 0.11 µM; Activity [10]: Active
– | Cc1cc(Cn2c(N3CCNCC3)nc3c(N4CCC[C@H]4CN)cc(Cl)cc32)cc(C)c1F | Active | 7.3 | Active | 3.2 | Active | Active | Kd [9]: 0.14 µM
– | Fc1ccc(Cn2c(N3CCNCC3)nc3ccccc32)cc1Cl | Active | 51.4 | Active | 21 | inactive | inactive | Activity [11]: 109%; EC50 [12]: 5.4 µM
– | Cc1ncncc1-c1cc(Cl)cc2c1nc(N1CC3(CNC3)C1)n2Cc1ccc(F)cc1 | Active | 42.5 | Active | 33.2 | inactive | inactive | Kd [9]: 0.18 µM; Activity [10]: Active
0.27 | Cc1cc(Cn2c(N3CCNCC3)nc3c(-c4ccccc4)cc(Cl)cc32)cc(C)c1F | – | – | – | – | – | – | –
– | Cc1cc2nc(N3CCNCC3)n(Cc3ccc(F)c(Cl)c3)c2cc1C | Active | 29.1 | Active | 21.3 | Active | Active | Activity [11]: 211%; EC50 [12]: 2.2 µM
– | Cc1cc(Cn2c(N3CCNCC3)nc3c(-c4cncnc4)cc(Cl)cc32)cc(C)c1F | – | – | – | – | – | – | Kd [9]: 0.35 µM
– | Cc1cc(Cn2c(N3CCNCC3)nc3c(-c4cncnc4C(C)C)cc(Cl)cc32)cc(C)c1F | Active | 13.9 | Active | 8.8 | Active | Active | Kd [9]: 0.1 µM
– | Cc1cc(Cn2c(N3CCNCC3)nc3c(N4CCN(C)CC4)cc(Cl)cc32)cc(C)c1F | – | – | Active | – | Active | Active | Activity [13]: Active; Activity [14]: Active

SMILES | Kd [1] [µM] | Activity [2] | EC50 [3] [µM] | Activity [4] | EC50 [5] [µM] | Activity [6] | Activity [7] | further results
Cc1cc(Cn2c(N3CCNCC3)nc3c(-c4ccccc4Cl)cc(Cl)cc32)cc(C)c1F | 0.12 | Active | 36.8 | Active | 11 | inactive | Active | –
Cc1cc(Cn2c(N3CCNCC3)nc3c(C4=CCNCC4)cc(Cl)cc32)cc(C)c1F | 0.25 | – | – | – | – | – | – | –
Cc1cc(Cn2c(N3CCNCC3)nc3ccc(Cl)cc32)cc(C)c1F | 0.46 | Active | 21.2 | Active | 14.5 | Active | Active | –
Cc1cc(Cn2c(N3CCNCC3)nc3c(-c4ccc(C(F)(F)F)cc4)cc(Cl)cc32)cc(C)c1F | 1.05 | – | – | – | – | – | – | –
